The text below walks through data of paper PMC10319625 (PNAS Nexus, 2023).

Data set [1] has as its system SAS. As to the kind of experiment: Cell proliferation assay. The class given is cell-based, human. The conditions noted are these: 48 h.
Data set [2] is classed as in vivo, mouse. The conditions noted are these: day 10 of treatment, versus negative control.
Data set [3] has as its system SAS cells xenograft tumors in KSN/Slc nude mice. As to the kind of experiment: Mouse xenograft model, tumor volume. Format: in vivo. The following applies: 3 µmol/kg cAQ-mBen or 30 µmol/kg CDDP, peritoneally every 2 days for 5 times. In short, it runs like this: (§1)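 SAS cells were inoculated subcutaneously into KSN/Slc nude mice. From day 7 after inoculation (day 0), mice received saline, 3 µmol/kg test compound or 30 µmol/kg cisplatin intraperitoneally every 2 days, 5 times. Tumor volume and body weight were recorded at set points to day 10 (n = 9 control and test, n = 8 cisplatin). Statistics: two-way ANOVA with Tukey's test.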

Data set [4] in a line: Mouse xenograft model, body weight. Format: in vivo. The following applies: 3 µmol/kg cAQ-mBen or 30 µmol/kg CDDP, every 2 days for 5 times. In short, it runs like this:
as §1

Data set [5] has as its system primary mouse bone marrow cells (BMCs). As to the kind of experiment: Cell proliferation assay. The conditions noted are these: BMC (normal cells), 48 h. The class given is cell-based.
Data set [6] has as its system HeLa. Nature of the data set: Cell proliferation assay. Format: cell-based, human. The conditions noted are these: 48 h.
The test system of data set [7] is SAS cells. As to the kind of experiment: Western blot analysis of caspase-3 and PARP-1 cleavages. The class given is cell-based, human. The following applies: 5 µM cAQ-mBen or 50 µM CDDP, 12 or 24 h. (In general: Immunoblotting shows a protein as a band on a membrane.)
Data set [8] concerns SAS cells. Nature of the data set: Annexin V/PI staining. Format: cell-based, human. The conditions noted are these: 5 µM cAQ-mBen or 50 µM CDDP, 24 h. In short, it runs like this:
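SAS cells were exposed for 24 h to 5 µM test compound or to 50 µM cisplatin (positive control), then stained with annexin V-FITC and propidium iodide. Positive cells are expressed as % of total cell number per field. Values are mean ± SD of total apoptotic cells (n = 5), compared by one-way ANOVA with Tukey's test.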

Data set [9] concerns Ca9-22. Nature of the data set: Cell proliferation assay. The class given is cell-based, human. The following applies: Ca9-22, 48 h.
For data set [10], the system named is liver and kidney of KSN/Slc nude mice. As to the kind of experiment: Histopathological analysis of liver and kidney, tumor-free mice. Format: in vivo, mouse. The conditions noted are these: 10 days treatment. In short, it runs like this:
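Tumor-free KSN/Slc nude mice received saline, test compound or cisplatin for 10 days on the xenograft regimen. Liver and kidney sections were HE-stained for histopathology. Glomerulus area was measured (mean ± SD, n = 15 sections from 3 mice) and compared by one-way ANOVA with Tukey's test.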

Data set [11] concerns PANC-1 and MIA PaCa-2. The conditions noted are these: human pancreatic cancer cell lines, cited from earlier work.

Usually IC50 stands for the point on the concentration scale where inhibition reaches its midpoint.

Read-outs that look alike come from different tables or passages of the source.

For the compound `N.N.[Cl][Pt][Cl]` [CDDP, cis-diamminedichloroplatinum(II)], the IC50 in data set [1] amounted to 4.3 µM; in data set [5], 1.3 µM; in data set [6], 0.5 µM; in data set [9], 27.7 µM. Also, in data set [2], the “physiological indices of serum (BUN, UA, AST, ALT, CRE, and γ-GTP levels)” value is on record as “substantial increase”. Also, the “increase in the tumor volume” value in data set [3] is reported as “significantly suppressed”. For the same compound, the “body weight of mice” value in [4] was “considerably reduced”. Further, in [7], the “digestion of PARP-1 and caspase-3” value is given as “observed in a time-dependent manner”. Besides, the “Anx Alone(%), cells positive for annexin V, % of total cell count, Mean” value in data set [8] came out at 24.0%. Moreover, the “PI (%), cells positive for PI signal, % of total cell count, Mean” value in [8] was determined as 18.5%. In data set [10], the “cell arrangement and size of the glomerulus in the kidney” value is listed as “significant condensation of the glomerulus area”.
For `O=C1c2ccc3c4c(c(NCCN5CCCC5)cc(c24)C(=O)N1CCCN1CCOCC1)C(=O)N(CCCN1CCOCC1)C3=O` [CM03], the “expression of hTERT” value in [11] (after 6 h) was “remained downregulated”.
On to `O=C1c2cc(-c3ccc(CN4CCCC4)cc3)c3c4c(cc(NCCN5CCCC5)c(c24)C(=O)N1CCCN1CCOCC1)C(=O)N(CCCN1CCOCC1)C3=O` [SOP1812], for which the “expression of hTERT” value in data set [11] (after 24 h) is listed as “remained downregulated”.
